Drawing on ChEMBL document CHEMBL4837218, “Synthesis and in vitro antitumour activity of 4(R)-methyl-3-O-phosphonomethyl-α-l-threose nucleosides” (Eur J Med Chem, 2021), this text covers Activity, inhibition and IC50 for one compound.

Assay [1] has as its system MCF7. The experiment in a line: Induction of mitochondrial membrane potential loss in human MCF7 cells assessed as red fluorescence intensity at 2 uM measured after 48 hrs by JC1 staining-based flow cytometry analysis (reference value: 91.9%). In kind it is functional.
Assay [2] concerns MCF7. As to the kind of experiment: Induction of apoptosis in human MCF7 cells assessed as increase in Bad protein expression at 1 to 4 uM measured after 48 hrs by western blot analysis. It counts as functional, cell-based. The conditions noted are these: dose 1-4 µM. An outline of the steps: (§1)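 MCF-7 and MDA-MB-231 breast cancer cells treated 48 h with a concentration series, then lysed for protein. SDS-PAGE on 5–15% gels, transfer to nitrocellulose. Blocked 2 h in 5% nonfat milk/PBS-0.1% Tween 20, primary antibodies overnight at 4 °C, biotin-conjugated secondary 1 h. X-ray film detection with densitometric quantification.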

Assay [3] relates to MDA-MB-231. The experiment in a line: Induction of mitochondrial membrane potential loss in human MDA-MB-231 cells assessed as green fluorescence intensity at 9 uM measured after 48 hrs by JC1 staining-based flow cytometry analysis (reference value: 0.8%). In kind it is functional.
Assay [4] deals with MDA-MB-231. The experiment in a line: Induction of apoptosis in human MDA-MB-231 cells assessed as increase in cleaved caspase 3 protein expression at 9 uM measured after 48 hrs in presence of cdc25c inhibitor, NSC663284 by western blot analysis. It counts as functional, cell-based. An outline of the steps: (§2)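 Four arms per cell line: untreated, test compound, 0.3 µM NSC663284 alone, and combination. Proteins harvested after 48 h and resolved by SDS-PAGE on 5–15% gels, transferred to nitrocellulose. Blocked 2 h in milk/PBS-Tween, primary antibodies overnight at 4 °C, biotin-conjugated secondary. Read on X-ray film with densitometry.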

The subject of assay [5] is MDA-MB-231. As to the kind of experiment: Induction of apoptosis in human MDA-MB-231 cells assessed as increase in Bad protein expression at 3 to 9 uM measured after 48 hrs by western blot analysis. It counts as functional, cell-based. As to conditions: dose 3-9 µM. The method in brief:
as §1

The test system of assay [6] is MCF7. As to the kind of experiment: Inhibition of PI3K/AKT signalling pathway in human MCF7 cells assessed as downregulation of AKT phosphorylation at Ser473 residue at 1 to 4 uM measured after 48 hrs by Western blot analysis. It counts as cell-based. As to conditions: dose 1-4 µM. An outline of the steps:
(§3)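 After 48 h exposure to compound at several concentrations, cells collected and proteins extracted. SDS-PAGE on 5–15% gels, transfer to nitrocellulose, blocking 2 h in 5% nonfat milk in PBS/0.1% Tween 20, primary antibodies overnight at 4 °C, biotin-conjugated secondary 1 h. Detection on X-ray film; band densitometry.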

For assay [7], the system named is MCF7. The experiment in a line: Cell cycle arrest in human MCF7 cells assessed as accumulation at G1 phase at 1 uM measured after 48 hrs by propidium iodide staining based flow cytometry (reference value: 70.09 %). In kind it is functional.
A further assay concerns PC-3. As to the kind of experiment: Antiproliferative activity against human PC-3 cells assessed as cell growth inhibition measured after 72 hrs by MTT assay. In kind it is functional, cell-based. The conditions noted are these: PC-3, 72 h. An outline of the steps:
(§4)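 Cells seeded at 3000 exponentially growing cells/well and incubated 12 h at 37 °C. Medium then replaced with fresh medium containing graded compound concentrations for 72 h; 5-FU positive control. MTT (5 mg/mL solution) added for 4 h, formazan dissolved in DMSO, absorbance read at 570 nm (reference 630 nm). Relative percentage inhibition of viable cells calculated; IC50 reported as mean ± standard deviation.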

Assay [8] concerns MDA-MB-231. As to the kind of experiment: Inhibition of colony formation in human MDA-MB-231 cells incubated for 24 hrs followed by medium removal and measured after 7 days by crystal violet staining based assay. It counts as functional, cell-based. As to conditions: dose 3-9 µM. An outline of the steps: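 Cells seeded at 1 × 10³ per well in six-well plates and left overnight. Compound (DMSO solution) given in fresh medium for 24 h, then medium removed and plates grown another 7 days. Colonies washed with PBS, fixed in 4% paraformaldehyde 30 min, stained with 0.1% crystal violet 30 min, photographed and counted.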

The subject of assay [9] is MDA-MB-231. The experiment in a line: Cell cycle arrest in human MDA-MB-231 cells assessed as accumulation at G2/M phase at 9 uM measured after 48 hrs by propidium iodide staining based flow cytometry (reference value: 15.46 %). It counts as functional.
In assay [10] the test system is MCF7. As to the kind of experiment: Cell cycle arrest in human MCF7 cells assessed as accumulation of cells at G2/M phase at 4 uM in presence of inhibitor cdc25c inhibitor, NSC663284 measured after 48 hrs by PI staining based flow cytometry. In kind it is functional. An outline of the steps:
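Four arms (untreated, test compound alone, 0.3 NSC663284 alone, combination) applied to cells for 48 h. Cells were fixed in 70% ice-cold ethanol at 4 °C overnight and stained with RNase/PI for 30 min in the dark. G2/M fraction was read by flow cytometry.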

Assay [11] relates to MDA-MB-231. The experiment in a line: Induction of apoptosis in human MDA-MB-231 cells assessed as increase in cleaved PARP protein expression at 9 uM measured after 48 hrs in presence of cdc25c inhibitor, NSC663284 by western blot analysis. It counts as functional, cell-based. The method in brief: as §2
The subject of assay [12] is MCF7. As to the kind of experiment: Induction of G2/M phase cell cycle arrest in human MCF7 cells assessed as decrease in p-cdc2 protein expression at 1 to 4 uM measured after 48 hrs by western blot analysis. In kind it is functional, cell-based. The conditions noted are these: dose 1-4 µM. The method in brief: (§5)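 Cells exposed to graded concentrations for 48 h, then proteins extracted. Run on SDS-PAGE (5–15% gels) and transferred to nitrocellulose. Blocked 2 h in 5% nonfat milk in PBS/0.1% Tween 20, primary antibody overnight at 4 °C, biotin-conjugated secondary 1 h. Visualized on X-ray film with densitometric quantitation; three independent experiments.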

Assay [13] relates to MDA-MB-231. The experiment in a line: Cell cycle arrest in human MDA-MB-231 cells assessed as accumulation at G1 phase at 6 uM measured after 48 hrs by propidium iodide staining based flow cytometry (reference value: 46.28 %). It counts as functional.
For assay [14], the system named is MCF7. The experiment in a line: Anticancer activity against human MCF7 cells assessed as inhibition of cell growth measured after 72 hrs by MTT assay. In kind it is functional, cell-based. The conditions noted are these: MCF7, 72 h. The method in brief: as §4
In assay [15] the test system is MDA-MB-231. As to the kind of experiment: Inhibition of PI3K/AKT signalling pathway in human MDA-MB-231 cells assessed as downregulation of 85ap-PI3K expression at 3 to 9 uM measured after 48 hrs by Western blot analysis. It counts as cell-based. As to conditions: dose 3-9 µM. An outline of the steps:
as §3

Assay [16] concerns MDA-MB-231. As to the kind of experiment: Induction of apoptosis in human MDA-MB-231 cells assessed as late apoptotic cells at 3 uM measured after 48 hrs by Annexin V-FITC/propidium iodide staining based flow cytometric analysis (reference value: 0.3%). It counts as functional.
Assay [17] relates to MDA-MB-231. The experiment in a line: Induction of apoptosis in human MDA-MB-231 cells assessed as early apoptotic cells at 9 uM measured after 48 hrs by Annexin V-FITC/propidium iodide staining based flow cytometric analysis (reference value: 1%). In kind it is functional.
Assay [18] relates to MDA-MB-231. The experiment in a line: Induction of mitochondrial membrane potential loss in human MDA-MB-231 cells assessed as red fluorescence intensity at 9 uM measured after 48 hrs by JC1 staining-based flow cytometry analysis (reference value: 99.2 %). It counts as functional.
The subject of assay [19] is MCF7. The experiment in a line: Induction of mitochondrial membrane potential loss in human MCF7 cells assessed as red fluorescence intensity at 1 uM measured after 48 hrs by JC1 staining-based flow cytometry analysis (reference value: 91.9%). In kind it is functional.
Assay [20] relates to MCF7. As to the kind of experiment: Cell cycle arrest in human MCF7 cells assessed as accumulation at G1 phase at 2 uM measured after 48 hrs by propidium iodide staining based flow cytometry (reference value: 70.09 %). It counts as functional.
Assay [21] deals with MDA-MB-231. As to the kind of experiment: Induction of mitochondrial membrane potential loss in human MDA-MB-231 cells assessed as red fluorescence intensity at 3 uM measured after 48 hrs by JC1 staining-based flow cytometry analysis (reference value: 99.2 %). In kind it is functional.
The test system of assay [22] is MCF7. As to the kind of experiment: Induction of G2/M phase cell cycle arrest in human MCF7 cells assessed as decrease in cyclinB1 protein expression at 1 to 4 uM measured after 48 hrs by western blot analysis. In kind it is functional, cell-based. As to conditions: dose 1-4 µM. An outline of the steps:
as §5

The source made the active and inactive calls. No cut-off for these calls is given here.

For `C[C@H]1O[C@@H](n2cnc3c(N)nc(F)nc32)[C@H](O)[C@H]1OCP(=O)([O-])[O-].[Na+].[Na+]`, the Activity with MCF7 [1] was 67.2%; in the assay on MDA-MB-231 [3], 63%; in the assay on MCF7 [7] it was 63.54%; with MDA-MB-231 [9], 31.49%; with MDA-MB-231 [13], 37.3%; with MDA-MB-231 [16], 13%. Further, the Activity in the assay with MDA-MB-231 [17] is 24.8%; in the assay on MDA-MB-231 [18], 37%; in the assay on MCF7 [19] it was 90.9%; in the assay on MCF7 [20] it was 41.43%; with MDA-MB-231 [21], 98.6%. Also, the result in the assay on MCF7 [2], in the assay with MDA-MB-231 [5], with MCF7 [12] and in the assay with MCF7 [22] was Active. Besides, the result in the assay on MDA-MB-231 [4], in the assay on MCF7 [10] and with MDA-MB-231 [11] was inactive. For the same compound, the inhibition result in the assay with MCF7 [6] and with MDA-MB-231 [15] was “Active” in each case. The IC50 with PC-3 was 2.21 µM; in the assay on MCF7 [14], 0.476 µM. For the same compound, the inhibition entry with MDA-MB-231 [8] is “Dose-Dependent Effect”.
